# Measured values reported in ChEMBL document CHEMBL4346684, “Synthesis and structure-bactericidal activity relationships of non-ketolides: 9-Oxime clarithromycin 11,12-cyclic carbonate featured with three-to eight-atom-length spacers at 3-OH” (Eur J Med Chem, 2019).
# Activity calls are given as the source filed them. No cut-off for these calls is given here.
# Legend:
# Haemophilus influenzae [1] = assay: Bactericidal activity against azithromycin-susceptible Haemophilus influenzae ATCC 49247 assessed as reduction in colony formation incubated in HTM broth medium for 20 to 24 hrs followed by 24 hrs subculturing in the medium without test compound; assay type: functional
# Streptococcus pneumoniae [2] = assay: Ratio of MBC to MIC for erythromycin-susceptible Streptococcus pneumoniae ATCC 49619; assay type: functional
# Haemophilus influenzae [3] = assay: Antimicrobial activity against azithromycin-susceptible Haemophilus influenzae ATCC 49247 incubated in HTM broth medium for 20 to 24 hrs by two-fold microbroth dilution method; assay type: functional
# Streptococcus pneumoniae [4] = assay: Antimicrobial activity against erythromycin-susceptible Streptococcus pneumoniae ATCC 49619 incubated in CAMHB medium for 20 to 24 hrs by two-fold microbroth dilution method; assay type: functional
# Streptococcus pneumoniae [5] = assay: Bactericidal activity against erythromycin-susceptible Streptococcus pneumoniae ATCC 49619 incubated at >1XMIC incubated for 1 to 24 hrs by broth dilution method; assay type: functional, organism-based
# How it was run: (§1)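 Samples taken at 1, 2, 4, 6, 8, 12, 24 h, diluted and plated, colonies counted after 20-24 h at 35 °C; log CFU plotted against time. Detection limit 300 CFU/mL.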
# Rattus norvegicus [6] = assay: Ratio of telithromycin Cmax to compound Cmax in Sprague-Dawley rat at 20 mg/kg, po administered as single dose measured for 0.25 to 24 hrs by LC-MS/MS analysis; assay type: ADME, organism-based; conditions: in vivo
# [7] = MRT in Sprague-Dawley rat at 20 mg/kg, po administered as single dose measured for 0.25 to 24 hrs by LC-MS/MS analysis; assay type: ADME, organism-based; conditions: in vivo
# How it was run: (§2)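 Male SD rats (2-3 per compound) given a single oral 20 mg/kg dose in saline with 1% DMF/20% hydroxypropyl-β-cyclodextrin (w/v). Blood drawn at 0.25, 0.5, 1, 2, 4, 6, 8 and 24 h, centrifuged 2500 g, 5 min, 4 °C; drug quantified by LC-MS/MS. Noncompartmental parameters calculated (AUC0-t, AUCinf, CL, t1/2, MRT, Cmax, Tmax); mean ± s.d.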
# Streptococcus pneumoniae [8] = assay: Antimicrobial activity against mef-encoded erythromycin resistant Streptococcus pneumoniae PU09 incubated in CAMHB medium for 20 to 24 hrs by two-fold microbroth dilution method; assay type: functional
# Streptococcus pyogenes [9] = assay: Bactericidal activity against inducibly erythromycin resistant Streptococcus pyogenes 01-968 expressing i-ermA assessed as log reduction in bacterial CFU at 1 to 16XMIC incubated for 24 hrs by broth dilution method; assay type: functional
# How it was run: (§3)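 Samples were taken at 1, 2, 4, 6, 8, 12 and 24 h, diluted and subcultured at 35 °C for 20–24 h. Colonies were counted and log CFU plotted against time; detection limit 300 CFU/mL.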
# Streptococcus pyogenes [10] = assay: Antimicrobial activity against inducibly erythromycin resistant Streptococcus pyogenes 01-968 expressing i-ermA incubated in CAMHB medium for 20 to 24 hrs by two-fold microbroth dilution method; assay type: functional
# Rattus norvegicus [11] = assay: Ratio of telithromycin AUC to compound AUC in Sprague-Dawley rat at 20 mg/kg, po administered as single dose measured for 0.25 to 24 hrs by LC-MS/MS analysis; assay type: ADME, organism-based; conditions: in vivo
# Staphylococcus aureus [12] = assay: Ratio of MBC to MIC for inducibly erythromycin-resistant and methicillin resistant Staphylococcus aureus PU32 expressing i-ermA; assay type: functional
# Rattus norvegicus [13] = assay: Ratio of telithromycin half life to compound half life in Sprague-Dawley rat at 20 mg/kg, po administered as single dose measured for 0.25 to 24 hrs by LC-MS/MS analysis; assay type: ADME, organism-based; conditions: in vivo
# Streptococcus pyogenes [14] = assay: Bactericidal activity against inducibly erythromycin resistant Streptococcus pyogenes 01-968 expressing i-ermA at 1 to 16XMIC incubated for 12 hrs by broth dilution method; assay type: functional, organism-based; how it was run: as §3
# Streptococcus pneumoniae [15] = assay: Bactericidal activity against mef-encoded erythromycin resistant Streptococcus pneumoniae PU09 at 1 to 16xMIC incubated for 1 to 24 hrs by broth dilution method; assay type: functional, organism-based; how it was run: as §3
# Cytochrome P450 3A4 = Cytochrome P450 3A4 (Homo sapiens, UniProt P08684); assay: Inhibition of CYP3A4 in human liver microsomes using midazolam as substrate incubated for 10 mins after substrate addition by HPLC analysis; assay type: ADME
# How it was run: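 Human liver microsome CYP3A4 (0.03 mg/mL final), midazolam 5.00 μM final, 0.1 M potassium phosphate pH 7.4 with MgCl2, preincubated 37 °C 5 min. Test compound 0-25.00 μM (ketoconazole 0-0.25 μM as reference) and NADPH 1.5 mM final added; 10 min at 37 °C. Metabolite/internal-standard peak-area ratio measured by UPLC-MS/MS; IC50 fitted.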
# [16] = Clearance in Sprague-Dawley rat at 20 mg/kg, po administered as single dose measured for 0.25 to 24 hrs by LC-MS/MS analysis; assay type: ADME, organism-based; conditions: in vivo; how it was run: as §2
# Streptococcus pneumoniae [17] = assay: Bactericidal activity against mef-encoded erythromycin resistant Streptococcus pneumoniae PU09 assessed as reduction in colony formation incubated in CAMHB medium for 20 to 24 hrs followed by 24 hrs subculturing in the medium without test compound; assay type: functional
# Streptococcus pneumoniae [18] = assay: Bactericidal activity against erythromycin-susceptible Streptococcus pneumoniae ATCC 49619 assessed as reduction in colony formation incubated in CAMHB medium for 20 to 24 hrs followed by 24 hrs subculturing in the medium without test compound; assay type: functional
# Streptococcus pneumoniae [19] = assay: Ratio of MBC to MIC for mef-encoded erythromycin resistant Streptococcus pneumoniae PU09; assay type: functional
# [20] = Cmax in Sprague-Dawley rat at 20 mg/kg, po administered as single dose measured for 0.25 to 24 hrs by LC-MS/MS analysis; assay type: ADME, organism-based; set-up: dose 20 mg/kg, route oral; conditions: in vivo; how it was run: as §2
# Staphylococcus aureus [21] = assay: Antimicrobial activity against constitutively erythromycin resistant and methicillin resistant Staphylococcus aureus PU20 expressing c-ermC incubated in CAMHB medium for 20 hrs by two-fold microbroth dilution method; assay type: functional; conditions: PU20, 20 h
# How it was run: (§4)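 Purified fresh Staphylococcus isolate at about 5×10^5 CFU/ml final in CAMHB, 35 °C for 20 h. Each run included ATCC strains and reference antibiotics as QC, plus an antibiotic-free growth control.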
# Streptococcus pneumoniae [22] = assay: Ratio of clarithromycin MBC to compound MBC for mef-encoded erythromycin resistant Streptococcus pneumoniae PU09; assay type: functional
# [23] = Half life in Sprague-Dawley rat at 20 mg/kg, po administered as single dose measured for 0.25 to 24 hrs by LC-MS/MS analysis; assay type: ADME, organism-based; conditions: in vivo; how it was run: as §2
# Staphylococcus aureus [24] = assay: Bactericidal activity against inducibly erythromycin-resistant and methicillin resistant Staphylococcus aureus PU32 expressing i-ermA assessed as reduction in colony formation incubated in CAMHB medium for 20 hrs followed by 24 hrs subculturing in the medium without test compound; assay type: functional
# Streptococcus pneumoniae [25] = assay: Bactericidal activity against erythromycin-susceptible Streptococcus pneumoniae ATCC 49619 assessed as log reduction in bacterial CFU at 1XMIC incubated for 1 to 24 hrs by broth dilution method; assay type: functional; how it was run: as §1
# Streptococcus pyogenes [26] = assay: Bactericidal activity against inducibly erythromycin resistant Streptococcus pyogenes 01-968 expressing i-ermA assessed as reduction in colony formation incubated in CAMHB medium for 20 to 24 hrs followed by 24 hrs subculturing in the medium without test compound; assay type: functional
# Haemophilus influenzae [27] = assay: Ratio of MBC to MIC for azithromycin-susceptible Haemophilus influenzae ATCC 49247; assay type: functional
# Streptococcus pyogenes [28] = assay: Ratio of clarithromycin MBC to compound MBC for inducibly erythromycin resistant Streptococcus pyogenes 01-968 expressing i-ermA; assay type: functional
# [29] = Ratio of telithromycin MRT to compound MRT in Sprague-Dawley rat at 20 mg/kg, po administered as single dose measured for 0.25 to 24 hrs by LC-MS/MS analysis; assay type: ADME, organism-based; conditions: in vivo
# [30] = AUCinfinity in Sprague-Dawley rat at 20 mg/kg, po administered as single dose measured for 0.25 to 24 hrs by LC-MS/MS analysis; assay type: ADME, organism-based; set-up: dose 20 mg/kg, time infinity, route oral; conditions: in vivo; how it was run: as §2
# Staphylococcus aureus [31] = assay: Antimicrobial activity against inducibly erythromycin-resistant and methicillin resistant Staphylococcus aureus PU32 expressing i-ermA incubated in CAMHB medium for 20 hrs by two-fold microbroth dilution method; assay type: functional; conditions: PU32, 20 h; how it was run: as §4
# Rattus norvegicus [32] = assay: Ratio of telithromycin Tmax to compound Tmax in Sprague-Dawley rat at 20 mg/kg, po administered as single dose measured for 0.25 to 24 hrs by LC-MS/MS analysis; assay type: ADME, organism-based; conditions: in vivo
# [33] = Tmax in Sprague-Dawley rat at 20 mg/kg, po administered as single dose measured for 0.25 to 24 hrs by LC-MS/MS analysis; assay type: ADME, organism-based; conditions: in vivo; how it was run: as §2
# Staphylococcus aureus [34] = assay: Ratio of clarithromycin MBC to compound MBC for inducibly erythromycin-resistant and methicillin resistant Staphylococcus aureus PU32 expressing i-ermA; assay type: functional
# [35] = AUC (0 to t) in Sprague-Dawley rat at 20 mg/kg, po administered as single dose measured for 0.25 to 24 hrs by LC-MS/MS analysis; assay type: ADME, organism-based; set-up: time 0.25-24 hr, dose 20 mg/kg, route oral; conditions: in vivo; how it was run: as §2
# Rattus norvegicus [36] = assay: Ratio of telithromycin clearance to compound clearance in Sprague-Dawley rat at 20 mg/kg, po administered as single dose measured for 0.25 to 24 hrs by LC-MS/MS analysis; assay type: ADME, organism-based; conditions: in vivo
# Streptococcus pyogenes [37] = assay: Ratio of MBC to MIC for inducibly erythromycin resistant Streptococcus pyogenes 01-968 expressing i-ermA; assay type: functional
# Cytochrome P450 3A4, sequence (P08684 whole entry): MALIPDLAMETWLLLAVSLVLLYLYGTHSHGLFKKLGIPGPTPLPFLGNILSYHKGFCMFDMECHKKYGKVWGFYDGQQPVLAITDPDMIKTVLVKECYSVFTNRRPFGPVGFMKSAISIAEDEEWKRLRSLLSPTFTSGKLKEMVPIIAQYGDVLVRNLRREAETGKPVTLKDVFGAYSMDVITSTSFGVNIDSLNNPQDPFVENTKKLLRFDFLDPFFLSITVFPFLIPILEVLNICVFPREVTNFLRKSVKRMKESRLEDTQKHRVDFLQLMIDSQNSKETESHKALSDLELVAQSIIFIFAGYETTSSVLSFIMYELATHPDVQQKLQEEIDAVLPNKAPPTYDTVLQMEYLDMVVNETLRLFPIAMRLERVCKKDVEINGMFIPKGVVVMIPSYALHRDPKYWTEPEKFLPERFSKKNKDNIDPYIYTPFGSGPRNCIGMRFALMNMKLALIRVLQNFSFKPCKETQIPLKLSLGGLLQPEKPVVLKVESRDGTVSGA
smiles,measurement,setting,value
CC[C@H]1OC(=O)[C@H](C)[C@@H](OC(=O)NCCCc2cccnc2)[C@H](C)[C@@H](O[C@@H]2O[C@H](C)C[C@H](N(C)C)[C@H]2O)[C@](C)(OC)C[C@@H](C)/C(=N\OC)[C@H](C)[C@H]2OC(=O)O[C@@]21C,MBC,Haemophilus influenzae [1],128 µg/mL
same,Ratio,Streptococcus pneumoniae [2],2
same,MIC,Haemophilus influenzae [3],64 µg/mL
same,MIC,Streptococcus pneumoniae [4],0.06 µg/mL
same,Activity,Streptococcus pneumoniae [5],Active
same,Ratio,Rattus norvegicus [6],5
same,MRT,[7],4.53 h
same,MIC,Streptococcus pneumoniae [8],0.5 µg/mL
same,Activity,Streptococcus pyogenes [9],<=3 log10CFU
same,MIC,Streptococcus pyogenes [10],0.25 µg/mL
same,Ratio,Rattus norvegicus [11],7
same,Ratio,Staphylococcus aureus [12],2
same,Ratio,Rattus norvegicus [13],2.4
same,Activity,Streptococcus pyogenes [14],Active
same,Activity,Streptococcus pneumoniae [15],Active
same,IC50,Cytochrome P450 3A4,2500 nM
same,CL/F,[16],50.6 mL/min/kg
same,MBC,Streptococcus pneumoniae [17],0.5 µg/mL
same,MBC,Streptococcus pneumoniae [18],0.125 µg/mL
same,Ratio,Streptococcus pneumoniae [19],1
same,Cmax,[20],1030 ng/mL
same,MIC,Staphylococcus aureus [21],> 256 µg/mL
same,Ratio,Streptococcus pneumoniae [22],32
same,half-life,[23],2.94 h
same,MBC,Staphylococcus aureus [24],16 µg/mL
same,Activity,Streptococcus pneumoniae [25],2 log10CFU
same,MBC,Streptococcus pyogenes [26],2 µg/mL
same,Ratio,Haemophilus influenzae [27],2
same,Ratio,Streptococcus pyogenes [28],32
same,Ratio,[29],1.4
same,AUC(0-inf),[30],6760 ng·h/mL
same,MIC,Staphylococcus aureus [31],8 µg/mL
same,Ratio,Rattus norvegicus [32],0.4
same,Tmax,[33],0.833 h
same,Ratio,Staphylococcus aureus [34],32
same,AUC(0-t),[35],6730 ng·h/mL
same,Ratio,Rattus norvegicus [36],7
same,Ratio,Streptococcus pyogenes [37],8
